# High-throughput results (PubChem BioAssay)
# The list is not random: actives were taken first. Their share in the collection is about 1.9%.
# 697 NFkB inh – lowers PMA/ionomycin-induced NF-kB signal in 697 B cells; 697 B-cell NF-kB luciferase reporter, 16 h; AID 435022; inhibition, % at 4 µM; 330,000 tested, 0.33% active; in the data active means inhibition above about 35%
# APP transl inh – APP translation inhibition | 190,000 tested, 0.82% active | AID 1285 | inhibition, % at 2 µM | SH-SY5Y APP 5'UTR-luciferase reporter, luminescence;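 active means inhibition above a set limit, derived from the sample mean plus 3 SD, cut at about 45% in these data; inconclusive means one replicate passes the limit while the other fails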
# aSyn UTR inh – MLPCN primary screen, SNCA 5' untranslated region; alpha-synuclein 5'UTR reporter, inhibitor activity; inhibition, % (tested at 7.5 µM); 300,000 tested, 0.82% active; in the data active means inhibition above about 60%; inconclusive means no clear call, values can overlap the other calls;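 further: H4 neuroglioblastoma cells stably carrying SNCA 5'UTR luciferase fusion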
# Lipid droplet – modulators of hepatic lipid droplet formation; inhibition, % at 6.5 µM; AID 1656; AML12 mouse hepatocytes, oleate lipid droplets, BODIPY imaging; 240,000 tested, 0.4% active;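 active means lipid droplet intensity inhibited by at least 50%, with more than 500 cells counted; inconclusive means wells with under 300 cells, treated as cytotoxic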
#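 Test system: AML12 mouse liver cells; schedule: overnight exposure; technique: high-content imaging of BODIPY-stained droplets and DAPI nuclei; read-out: % inhibition of corrected integrated BODIPY droplet signal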
# Jurkat NFkB inh – lowers PMA/ionomycin-induced NF-kB signal in Jurkat cells; PMA/ionomycin-induced NF-kB luciferase reporter, luminescence; inhibition, % at 4 µM; 330,000 tested, 0.53% active; AID 435003; in the data active means inhibition above about 50%
# H9c2 TAG inh – inhibitors of triacylglycerol accumulation. inhibition, % at 12.5 µM. AID 651582. H9c2 cells, Nile Red lipid (TAG) fluorescence; cells loaded with 200 µM oleic acid. 230,000 tested, 0.66% active;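 active means pattern-corrected inhibition of lipid staining of at least 50% with the nuclear-stain viability signal not falling by more than 50%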
# Hits are given with their value; 0 = inactive; ? = inconclusive; - = not tested or not shown.
SMILES,697 NFkB inh,APP transl inh,aSyn UTR inh,Lipid droplet,Jurkat NFkB inh,H9c2 TAG inh
O=C(Nc1ccc(C(=O)N2CCCCC2)cc1)C1CC1,-,-,-,-,-,0
C=CCN1C(=O)C(=Cc2ccc3c(c2)CCC3)SC1=S,-,-,-,-,-,0
COc1ccc(C2NN=C(c3c[nH]c4ccccc34)C2O)cc1 (stereo unspecified),0,-,0,-,0,-
CCN1CCc2c(sc(N)c2C#N)C1,0,66,0,0,0,0
CC1=C(C#N)C(c2cccnc2)C2=C(N1)c1ccccc1C2=O (stereo unspecified),0,0,0,0,0,0
Cc1cc(C(=O)N/N=C/c2cc(Br)cc(Br)c2OC(=O)c2ccccc2)n[nH]1,0,0,89.3,0,0,-
Nc1c(Cl)ncnc1N/N=C/c1ccccn1,-,92,-,0,-,-
CCC(C)n1ncn(-c2ccc(N3CCN(c4ccc(OCC5COC(Cn6cncn6)(c6ccc(Cl)cc6Cl)O5)cc4)CC3)cc2)c1=O (stereo unspecified),0,-,100,0,0,0
NC(=O)c1sc2nc3c(c(-c4cccs4)c2c1N)CCCC3,-,46.2,0,0,-,-
CCn1c2ccccc2c2cc(NC(=O)CSc3nnc(-c4cccc(F)c4)o3)ccc21,0,47,0,0,0,-
O=C1c2ccccc2C(=O)c2c1oc(C(F)(F)F)c2C(=O)c1ccccc1,0,0,101,-,0,0
Cc1ccc(C)c(NC(=S)NC(NC(=O)Cc2cccc3ccccc23)C(Cl)(Cl)Cl)c1 (stereo unspecified),0,0,112,0,0,-
Cc1ccc(-n2ncc3c(N4CCCC4)ncnc32)c(C)c1,0,0,0,0,0,-
O=c1c(Cl)c(Cl)cnn1Cc1ccccc1Cl,-,91.9,0,0,-,-
COc1cccc(/C=C2\Oc3ccc(O)cc3C2=O)c1O,0,-,83,0,0,-
COCC(C)NS(=O)(=O)c1ccc(C(=O)NC(Cc2ccccc2)c2ccccc2)cc1 (stereo unspecified),0,-,0,0,0,-
CCC1CCCCN1CCCNC(=O)c1ccc(N2CCOCC2)c(NS(=O)(=O)c2ccc(OC)cc2)c1 (stereo unspecified),0,0,0,0,0,0
CC(Oc1ccc(Br)cc1)C(=O)Nc1ccncc1 (stereo unspecified),0,0,0,0,0,0
Cc1ccc(NCCc2ccc(C)nc2)cc1,0,53.4,0,0,0,-
COc1cc(NC(=O)C2CC(c3ccccc3O)=NO2)cc(OC)c1OC (stereo unspecified),-,-,-,-,-,0
O=C(Nc1cccc(Cl)c1)c1nc[nH]c1C(=O)NCc1ccccc1,0,-,-,-,0,0
Cc1ccc(/C=N/NC(=O)Cc2ccc(Cl)cc2)c(O)c1,0,-,66.4,0,0,0
Cc1cc(C(=O)N/N=C/c2cc(Br)ccc2OC(=O)c2ccc(Br)cc2)n[nH]1,0,0,84.0,0,0,-
Cc1cc(C(=O)N/N=C/c2cc(Br)cc(Br)c2OC(=O)c2cccc(F)c2)n[nH]1,0,0,70.0,0,0,0
O=C(NCC1CCCO1)c1cc2ccccc2oc1=O (stereo unspecified),0,0,0,0,0,0
SMILES,697 NFkB inh,APP transl inh,aSyn UTR inh,Lipid droplet,Jurkat NFkB inh,H9c2 TAG inh
O=C(N/N=C\c1c(O)ccc2ccccc12)c1ccc(Cn2cccn2)o1,0,63,92,0,0,-
COc1ccc(C(=O)C(CN2CCOCC2)c2ccccc2)cc1 (stereo unspecified),0,90,0,-,0,-
O=C(N/N=C/c1c(O)ccc2ccccc12)c1[nH]ncc1Br,0,72,106,0,0,-
CC(C)CN1CC(Br)C(=O)NC1=O (stereo unspecified),-,-,-,-,-,0
Cc1ccc2nc(N(CCCN(C)C)C(=O)c3cc(-c4cccs4)nc4ccccc34)sc2c1,0,-,67,0,0,54
O=C(CCc1ccccc1)Nc1ccc(Cl)cn1,0,75,0,0,0,0
COc1ccc(CNC(=S)Nc2cc(C)ccc2C)cc1,0,70,0,0,0,-
COCCCN=C1NN=C(c2cc(C)n(Cc3ccccc3Cl)c2C)CS1,0,76,0,?,0,0
COc1ccc(CCNC(=O)C(=O)Nc2ccc3c(c2)OCO3)cc1OC,0,0,0,0,0,0
CCOC(=O)c1ccc2[nH]c(C)c(CCC(C)=O)c(=O)c2c1,0,0,0,-,0,-
O=C(CN(Cc1ccco1)C(=O)CNS(=O)(=O)c1ccc(F)cc1)NCc1ccccc1,0,-,0,0,0,-
COc1ccc(NC(=O)c2ccc3c(c2)N(C)CCS3)cc1,0,-,0,0,0,0
CCn1c(SCC(=O)OC)nc2cc(S(=O)(=O)N3CCOCC3)ccc21,0,-,0,-,0,0
CCCN(CCC)C(=O)c1oc2ccccc2c1NC(=O)Cc1cccc(OC)c1,0,-,0,0,0,-
CCCCNC(=O)C1(C)CCN1C(=O)c1ccc2c(c1)C(C)(C)CCC2(C)C (stereo unspecified),-,-,-,-,-,0
COCCNC(=O)/C(C#N)=C/c1ccc(O)c([N+](=O)[O-])c1,0,0,0,0,0,0
CCCCn1c(N)c(N(Cc2ccccc2OC)C(=O)COc2ccc(F)cc2Cl)c(=O)[nH]c1=O,0,-,0,0,0,0
O=[N+]([O-])/C=C/c1cn(Cc2ccc(F)cc2)c2ccccc12,0,0,63,-,0,-
COc1ccc2[nH]c3c(c2c1)CCN1C(=O)C(CC(=O)NCc2ccc(OC)c(OC)c2)C[C@H](C(=O)N(C(C)C)C(C)C)[C@@]31C (stereo partly specified),0,-,-,-,-,0
Oc1c(CN2CCN(c3ccccc3)CC2)cc(Br)c2cccnc12,-,-,85,0,-,-
Cc1nn(-c2ccccc2)c(C)c1/C=N/NC(=O)c1cc(-c2ccccc2)n[nH]1,0,95,82,?,0,56
CC1CCCCC1NC(=O)c1cc2ccccc2o1 (stereo unspecified),0,0,0,0,0,0
CN(C)c1nc(N/N=C/c2ccccc2O)nc(Nc2ccc(F)cc2)n1,0,48,0,0,0,0
O=C(N/N=C/c1sc(N2CCOCC2)nc1-c1ccccc1)c1cccc(S(=O)(=O)N2CCCC2)c1,0,0,99,0,0,0
O=C(CSc1ccc2ccccc2c1Br)Nc1cccc(S(=O)(=O)NC2=NCCCCC2)c1,0,0,64,0,0,-
SMILES,697 NFkB inh,APP transl inh,aSyn UTR inh,Lipid droplet,Jurkat NFkB inh,H9c2 TAG inh
Cc1cccc(-n2ccc(=O)c(C(=O)Nc3ccc(S(=O)(=O)N4CCOCC4)cc3)n2)c1,0,-,0,0,0,-
CN(C)S(=O)(=O)c1ccc(C(=O)OCCN=C2NS(=O)(=O)c3ccccc32)cc1,0,-,0,0,0,0
C/C(=N\Nc1nncc2ccccc12)c1ccc(C(C)(C)C)cc1,0,-,0,0,0,-
COc1ccc(S(=O)(=O)NCc2cccnc2)cc1NC(=O)c1ccccc1C,-,-,-,-,-,0
CCOc1cccc(C(=O)Nc2ccc(N3CCN(S(C)(=O)=O)CC3)cc2)c1,0,0,0,0,0,0
COc1cc2c(OC(C)=O)c3c(c(-c4ccc5c(c4)OCO5)c2cc1OC)C(=O)OC3,0,0,113,0,0,-
O=C(NCc1ccco1)c1ccc(Cn2c(=O)c3ccccc3n(Cc3cccc(Cl)c3)c2=O)cc1,0,0,64,0,0,0
CCOC(=O)COc1ccc(S(=O)(=O)Nc2cccc(SC)c2)cc1,0,69,0,0,0,-
CCC/C(O)=C1\C(=O)CC(c2ccccc2)CC1=NCCc1c(C)[nH]c2ccccc12 (stereo unspecified),0,0,0,0,0,0
CCN(CC)C(=O)CC(c1cc(OC)c(OC)c(OC)c1)c1c(OC)cc(OC)c2ccc(=O)oc12 (stereo unspecified),0,-,0,0,0,0
O=C(Nc1cc(S(=O)(=O)N2CCCCC2)ccc1Cl)c1ccccc1NS(=O)(=O)c1ccc(F)cc1,-,0,62.7,0,-,-
COc1cccc(NC(=O)C2CCC(CNC(=O)[C@@H]3Cc4ccccc4CN3)CC2)c1 (stereo partly specified),0,-,0,0,0,-
